Columns and labels:
B16-F10 [1] = experiment: Induction of cell cycle arrest in mouse B16F10 cells assessed as cell accumulation at G2 phase at 3.125 uM incubated for 48 hrs by propidium iodide staining-based flow cytometric analysis (reference value: 22.43%); type: functional
B16-F10 [2] = experiment: Induction of cell cycle arrest in mouse B16F10 cells assessed as cell accumulation at G1 phase at 6.25 uM incubated for 48 hrs by propidium iodide staining-based flow cytometric analysis (reference value: 59.73%); type: functional
B16-F10 [3] = experiment: Induction of cell cycle arrest in mouse B16F10 cells assessed as cell accumulation at G1 phase at 3.125 uM incubated for 48 hrs by propidium iodide staining-based flow cytometric analysis (reference value: 59.73%); type: functional
B16-F10 [4] = experiment: Induction of apoptosis in mouse B16F10 cells assessed as viable cells at 6.25 uM incubated for 48 hrs in presence of apoptosis inhibitor z-VAD-fmk by Annexin-V-FITC/propidium iodide staining-based flow cytometric analysis (reference value: 92.5%); type: functional; conditions: B16-F10, 48 h, read-out: Activity
MCF7 = experiment: Antiproliferative activity against human MCF7 cells incubated for 48 hrs by MTT assay; type: functional, cell-based; conditions: MCF7, 48 h
Outline: (§1)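 MTT assay on F10 (murine melanoma), HeLa, A549, MCF-7 and 293T (human renal epithelium) cells. IC50 given as mean ± SD of three independent experiments.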

A549 = experiment: Antiproliferative activity against human A549 cells incubated for 48 hrs by MTT assay; type: functional, cell-based; conditions: A549, 48 h; outline: as §1
B16-F10 [5] = experiment: Induction of cell cycle arrest in mouse B16F10 cells assessed as cell accumulation at S phase at 6.25 uM incubated for 48 hrs by propidium iodide staining-based flow cytometric analysis (reference value: 14.16%); type: functional
B16-F10 [6] = experiment: Induction of apoptosis in mouse B16F10 cells assessed as necrosis cells at 12.5 uM incubated for 48 hrs by Annexin-V-FITC/propidium iodide staining-based flow cytometric analysis (reference value: 0.186%); type: functional
Outline: (§2)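 F10 cells were exposed to 0, 3.125, 6.25, 12.5 or 25 µM for 48 h. Cells were stained with Annexin V/PI and read by flow cytometry. Data are mean ± SD of three independent experiments.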

B16-F10 [7] = experiment: Induction of apoptosis in mouse B16F10 cells assessed as viable cells at 3.125 uM incubated for 48 hrs in presence of apoptosis inhibitor z-VAD-fmk by Annexin-V-FITC/propidium iodide staining-based flow cytometric analysis (reference value: 92.5%); type: functional; conditions: B16-F10, 48 h, read-out: Activity
B16-F10 [8] = experiment: Induction of apoptosis in mouse B16F10 cells assessed as viable cells at 3.125 uM incubated for 48 hrs by Annexin-V-FITC/propidium iodide staining-based flow cytometric analysis (reference value: 94%); type: functional; conditions: B16-F10, 48 h, read-out: Activity; outline: as §2
B16-F10 [9] = experiment: Induction of cell cycle arrest in mouse B16F10 cells assessed as cell accumulation at S phase at 25 uM incubated for 48 hrs by propidium iodide staining-based flow cytometric analysis (reference value: 14.16%); type: functional
B16-F10 [10] = experiment: Induction of cell cycle arrest in mouse B16F10 cells assessed as cell accumulation at S phase at 12.5 uM incubated for 48 hrs by propidium iodide staining-based flow cytometric analysis (reference value: 14.16%); type: functional
HeLa = experiment: Antiproliferative activity against human HeLa cells incubated for 48 hrs by MTT assay; type: functional, cell-based; outline: as §1
B16-F10 [11] = experiment: Induction of apoptosis in mouse B16F10 cells assessed as necrosis cells at 25 uM incubated for 48 hrs by Annexin-V-FITC/propidium iodide staining-based flow cytometric analysis (reference value: 0.186%); type: functional; outline: as §2

IC50 (MCF7): 7.65 µM
IC50 (A549): 11 µM
IC50 (HeLa): 8.08 µM
Compound: NS(=O)(=O)c1ccc(-n2nc(C(=O)NCCCN3CCOCC3)cc2-c2ccc(C(F)(F)F)cc2)cc1
Activity (B16-F10 [1]): 28.69%
Activity (B16-F10 [2]): 50.07%
Activity (B16-F10 [3]): 55.36%
viability at 6.25 µM (B16-F10 [4]): 88.8%
Activity (B16-F10 [5]): 15.23%
Activity (B16-F10 [6]): 0.685%
viability at 3.125 µM (B16-F10 [7]): 90.9%
viability at 3.125 µM (B16-F10 [8]): 86.5%
Activity (B16-F10 [9]): 12.87%
Activity (B16-F10 [10]): 15.42%
Activity (B16-F10 [11]): 1.33%

Reference: ChEMBL document CHEMBL4346661, “Design, synthesis and evaluation of novel diaryl-1,5-diazoles derivatives bearing morpholine as potent dual COX-2/5-LOX inhibitors and antitumor agents” (Eur J Med Chem, 2019)
